Experimental data as given in ChEMBL document CHEMBL4842360, “Discovery of a Bicyclic Peptidyl Pan-Ras Inhibitor” (J Med Chem, 2021).

Assays:
NCI-H358 [1] = assay: Antiproliferative activity against human NCI-H358 cells incubated for 96 hrs by MTT assay; format: functional, cell-based
Procedure, shortened: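 H358 cells at 5,000/well, grown overnight, treated with serially diluted peptide (0–40 μM) in 10% FBS medium for 96 h at 37 °C. MTT added for 4 h, formazan solubilized overnight in SDS-HCl, absorbance read at 570 nm.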

NCI-H358 [2] = assay: Antiproliferative activity against human NCI-H358 cells incubated for 96 hrs by Celltiter-Glo assay; format: functional, cell-based; conditions: Homo sapiens, NCI-H358, 96 h; read-out: EC50
GTPase KRas = GTPase KRas (Homo sapiens, UniProt P01116, G12V); assay: Inhibition of His6-tagged KRas G12V mutant (unknown origin) expressed in Escherichia coli BL21(DE3) cells assessed as reduction in Ras/GST-fused Raf RBD interaction incubated for 1 hr by HTRF assay
Chain of GTPase KRas (P01116 whole entry G12V, the tested form may be a part): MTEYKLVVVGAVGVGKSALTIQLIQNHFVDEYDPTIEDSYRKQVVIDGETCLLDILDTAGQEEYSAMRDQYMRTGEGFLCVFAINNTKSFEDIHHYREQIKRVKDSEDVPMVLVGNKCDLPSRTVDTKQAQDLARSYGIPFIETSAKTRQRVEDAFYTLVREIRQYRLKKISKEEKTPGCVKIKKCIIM

[3] = Homo sapiens, NCI-H358, 96 h, read-out: EC50

SMILES | EC50 (NCI-H358 [2]) [µM] | IC50 (GTPase KRas; read-out: IC50) [nM] | other results
CCCC[C@H](NC(=O)CNC(=O)C[C@H](CCC)NC(=O)[C@@H]1CNC(=O)c2cc3cc(c2)C(=O)N[C@H](Cc2ccc4ccccc4c2)C(=O)N[C@@H](CO)C(=O)N[C@@H](CCC(N)=O)C(=O)N[C@H](Cc2ccc4ccccc4c2)C(=O)N[C@@H](c2ccccc2)C(=O)N[C@@H](CCCCNC3=O)C(=O)N[C@H](Cc2ccccc2)C(=O)N[C@@H](C)C(=O)N[C@H](CCCNC(=N)N)C(=O)N[C@@H](CCCNC(=N)N)C(=O)N1)C(=O)N[C@H](CCCNC(=N)N)C(N)=O |  |  | EC50 (NCI-H358 [1]; [3]): 24 µM
C[C@@H]1NC(=O)[C@@H](Cc2ccccc2)NC(=O)[C@@H]2CCCCNC(=O)c3cc(cc(c3)C(=O)N[C@H](Cc3ccc4ccccc4c3)C(=O)N[C@@H](CO)C(=O)N[C@@H](CC(N)=O)C(=O)N[C@H](Cc3ccc4ccccc4c3)C(=O)N[C@@H](c3ccccc3)C(=O)N2)C(=O)NC[C@@H](C(=O)N[C@@H](CC(N)=O)C(=O)N[C@H](CCCNC(=N)N)C(=O)N[C@@H](Cc2ccc(F)c(F)c2)C(=O)N[C@H](C)C(N)=O)NC(=O)[C@H](CCCNC(=N)N)NC(=O)[C@@H](CCCNC(=N)N)NC1=O | 4.4 | 500 | 
C[C@@H]1NC(=O)[C@@H](Cc2ccccc2)NC(=O)[C@@H]2CCCCNC(=O)c3cc(cc(c3)C(=O)N[C@H](Cc3ccc4ccccc4c3)C(=O)N[C@@H](CO)C(=O)N[C@@H](CCC(N)=O)C(=O)N[C@H](Cc3ccc4ccccc4c3)C(=O)N[C@@H](c3ccccc3)C(=O)N2)C(=O)NC[C@@H](C(=O)N[C@@H](CCC(=O)O)C(=O)N[C@@H](Cc2cnc[nH]2)C(=O)N2CCC[C@@H]2C(=O)N[C@H](Cc2ccc(O)cc2)C(=O)N[C@@H](CCCCN)C(N)=O)NC(=O)[C@H](CCCNC(=N)N)NC(=O)[C@@H](CCCNC(=N)N)NC1=O |  |  | EC50 (NCI-H358 [1]; nci-h358): Not Active
C[C@@H]1NC(=O)[C@@H](Cc2ccccc2)NC(=O)[C@@H]2CCCCNC(=O)c3cc(cc(c3)C(=O)N[C@H](Cc3ccc4ccccc4c3)C(=O)N[C@@H](CO)C(=O)N[C@@H](CC(N)=O)C(=O)N[C@H](Cc3ccc4ccccc4c3)C(=O)N[C@@H](c3ccccc3)C(=O)N2)C(=O)NC[C@@H](C(=O)N[C@@H](CCN)CC(=O)N[C@H](CCCNC(=N)N)C(=O)N[C@@H](Cc2ccc(F)cc2)C(=O)N[C@H](C)C(=O)N[C@@H](CCCCN)C(N)=O)NC(=O)[C@H](CCCNC(=N)N)NC(=O)[C@@H](CCCNC(=N)N)NC1=O | 7.2 | 890 | 
CC(C)[C@@H](NC(=O)C[C@H](CCN)NC(=O)[C@@H]1CNC(=O)c2cc3cc(c2)C(=O)N[C@H](Cc2ccc4ccccc4c2)C(=O)N[C@@H](CO)C(=O)N[C@@H](CCC(N)=O)C(=O)N[C@H](Cc2ccc4ccccc4c2)C(=O)N[C@@H](c2ccccc2)C(=O)N[C@@H](CCCCNC3=O)C(=O)N[C@H](Cc2ccccc2)C(=O)N[C@@H](C)C(=O)N[C@H](CCCNC(=N)N)C(=O)N[C@@H](CCCNC(=N)N)C(=O)N1)C(=O)N[C@H](C)CC(=O)N[C@H](Cc1c[nH]c2ccccc12)C(=O)NCCC(N)=O |  |  | EC50 (NCI-H358 [1]; nci-h358): Not Active
C[C@@H]1NC(=O)[C@@H](Cc2ccccc2)NC(=O)[C@@H]2CCCCNC(=O)c3cc(cc(c3)C(=O)N[C@H](Cc3ccc4ccccc4c3)C(=O)N[C@@H](CO)C(=O)N[C@@H](CC(N)=O)C(=O)N[C@H](Cc3ccc4ccccc4c3)C(=O)N[C@@H](c3ccccc3)C(=O)N2)C(=O)NC[C@@H](C(=O)N[C@@H](CCN)CC(=O)N[C@H](CCCNC(=N)N)C(=O)N[C@@H](Cc2ccc(F)cc2)C(=O)N[C@H](C)C(N)=O)NC(=O)[C@H](CCCNC(=N)N)NC(=O)[C@@H](CCCNC(=N)N)NC1=O | 6 | 700 | 
C[C@@H]1NC(=O)[C@@H](Cc2ccccc2)NC(=O)[C@@H]2CCCCNC(=O)c3cc(cc(c3)C(=O)N[C@H](Cc3ccc4ccccc4c3)C(=O)N[C@@H](CO)C(=O)N[C@@H](CCC(N)=O)C(=O)N[C@H](Cc3ccc4ccccc4c3)C(=O)N[C@@H](c3ccccc3)C(=O)N2)C(=O)NC[C@@H](C(=O)N[C@@H](CCN)CC(=O)N[C@H](CCCNC(=N)N)C(=O)N[C@@H](Cc2ccc(F)cc2)C(=O)N[C@H](C)C(=O)N[C@@H](CCCCN)C(N)=O)NC(=O)[C@H](CCCNC(=N)N)NC(=O)[C@@H](CCCNC(=N)N)NC1=O |  |  | EC50 (NCI-H358 [1]; [3]): 17 µM
C[C@@H]1NC(=O)[C@@H](Cc2ccccc2)NC(=O)[C@@H]2CCCCNC(=O)c3cc(cc(c3)C(=O)N[C@H](Cc3ccc4ccccc4c3)C(=O)N[C@@H](CO)C(=O)N[C@@H](CCC(N)=O)C(=O)N[C@H](Cc3ccc4ccccc4c3)C(=O)N[C@@H](c3ccccc3)C(=O)N2)C(=O)NC[C@@H](C(=O)N[C@@H](CCN)CC(=O)N[C@H](CC(N)=O)C(=O)N[C@H](Cc2ccc(O)cc2)C(=O)N[C@@H](C(N)=O)[C@H](C)O)NC(=O)[C@H](CCCNC(=N)N)NC(=O)[C@@H](CCCNC(=N)N)NC1=O |  |  | EC50 (NCI-H358 [1]; nci-h358): Not Active
C[C@@H]1NC(=O)[C@@H](Cc2ccccc2)NC(=O)[C@@H]2CCCCNC(=O)c3cc(cc(c3)C(=O)N[C@H](Cc3ccc4ccccc4c3)C(=O)N[C@@H](CO)C(=O)N[C@@H](CC(N)=O)C(=O)N[C@H](Cc3ccc4ccccc4c3)C(=O)N[C@@H](c3ccccc3)C(=O)N2)C(=O)NC[C@@H](C(=O)N[C@@H](CCC(N)=O)C(=O)N[C@H](CCCNC(=N)N)C(=O)N[C@@H](Cc2ccccc2)C(=O)N[C@H](C)C(N)=O)NC(=O)[C@H](CCCNC(=N)N)NC(=O)[C@@H](CCCNC(=N)N)NC1=O | 7.5 | 230 | 
CC(C)C[C@@H](NC(=O)[C@H](CCC(N)=O)NC(=O)CNC(=O)[C@@H]1CNC(=O)c2cc3cc(c2)C(=O)N[C@H](Cc2ccc4ccccc4c2)C(=O)N[C@@H](CO)C(=O)N[C@@H](CCC(N)=O)C(=O)N[C@H](Cc2ccc4ccccc4c2)C(=O)N[C@@H](c2ccccc2)C(=O)N[C@@H](CCCCNC3=O)C(=O)N[C@H](Cc2ccccc2)C(=O)N[C@@H](C)C(=O)N[C@H](CCCNC(=N)N)C(=O)N[C@@H](CCCNC(=N)N)C(=O)N1)C(=O)N[C@H](CCCNC(=N)N)C(=O)N[C@@H](CCCCN)C(N)=O |  |  | EC50 (NCI-H358 [1]; nci-h358): Not Active
CC(C)[C@@H](NC(=O)C[C@@H](CC(N)=O)NC(=O)[C@@H]1CNC(=O)c2cc3cc(c2)C(=O)N[C@H](Cc2ccc4ccccc4c2)C(=O)N[C@@H](CO)C(=O)N[C@@H](CCC(N)=O)C(=O)N[C@H](Cc2ccc4ccccc4c2)C(=O)N[C@@H](c2ccccc2)C(=O)N[C@@H](CCCCNC3=O)C(=O)N[C@H](Cc2ccccc2)C(=O)N[C@@H](C)C(=O)N[C@H](CCCNC(=N)N)C(=O)N[C@@H](CCCNC(=N)N)C(=O)N1)C(=O)N[C@H](C)CC(=O)N[C@H](Cc1c[nH]c2ccccc12)C(=O)NCCC(N)=O |  |  | IC50 (GTPase KRas): Not Active
C[C@@H]1NC(=O)[C@@H](Cc2ccccc2)NC(=O)[C@@H]2CCCCNC(=O)c3cc(cc(c3)C(=O)N[C@H](Cc3ccc4ccccc4c3)C(=O)N[C@@H](CO)C(=O)N[C@@H](CCC(N)=O)C(=O)N[C@H](Cc3ccc4ccccc4c3)C(=O)N[C@@H](c3ccccc3)C(=O)N2)C(=O)NC[C@@H](C(=O)N2CCC[C@@H]2C(=O)N[C@H](CCCNC(=N)N)C(=O)N[C@H](Cc2ccc3ccccc3c2)C(=O)N[C@@H](CCC(=O)O)C(N)=O)NC(=O)[C@H](CCCNC(=N)N)NC(=O)[C@@H](CCCNC(=N)N)NC1=O |  |  | IC50 (GTPase KRas): Not Active
C[C@@H]1NC(=O)[C@@H](Cc2ccccc2)NC(=O)[C@@H]2CCCCNC(=O)c3cc(cc(c3)C(=O)N[C@H](Cc3ccc4ccccc4c3)C(=O)N[C@@H](CO)C(=O)N[C@@H](CC(N)=O)C(=O)N[C@H](Cc3ccc4ccccc4c3)C(=O)N[C@@H](c3ccccc3)C(=O)N2)C(=O)NC[C@@H](C(=O)N[C@@H](CC(N)=O)C(=O)N[C@H](CCCNC(=N)N)C(=O)N[C@@H](Cc2cccnc2)C(=O)N[C@H](C)C(N)=O)NC(=O)[C@H](CCCNC(=N)N)NC(=O)[C@@H](CCCNC(=N)N)NC1=O | 6.6 | 410 | 
C[C@@H]1NC(=O)[C@@H](Cc2ccccc2)NC(=O)[C@@H]2CCCCNC(=O)c3cc(cc(c3)C(=O)N[C@H](Cc3ccc4ccccc4c3)C(=O)N[C@@H](CO)C(=O)N[C@@H](CCC(N)=O)C(=O)N[C@H](Cc3ccc4ccccc4c3)C(=O)N[C@@H](c3ccccc3)C(=O)N2)C(=O)NC[C@@H](C(=O)N[C@H](CCCCN)C(=O)N[C@@H](Cc2c[nH]cn2)C(=O)N[C@H](Cc2ccc(O)cc2)C(=O)N[C@H](CCC(=O)O)C(N)=O)NC(=O)[C@H](CCCNC(=N)N)NC(=O)[C@@H](CCCNC(=N)N)NC1=O |  |  | IC50 (GTPase KRas): Not Active
C[C@@H]1NC(=O)[C@@H](Cc2ccccc2)NC(=O)[C@@H]2CCCCNC(=O)c3cc(cc(c3)C(=O)N[C@H](Cc3ccc4ccccc4c3)C(=O)N[C@@H](CO)C(=O)N[C@@H](CC(N)=O)C(=O)N[C@H](Cc3ccc4ccccc4c3)C(=O)N[C@@H](c3ccccc3)C(=O)N2)C(=O)NC[C@@H](C(=O)N[C@@H](CC(N)=O)C(=O)N[C@H](CCCNC(=N)N)C(=O)N[C@@H](Cc2ccccc2)C(=O)N[C@H](C)C(N)=O)NC(=O)[C@H](CCCNC(=N)N)NC(=O)[C@@H](CCCNC(=N)N)NC1=O | 8.4 | 280 | 
C[C@@H]1NC(=O)[C@@H](Cc2ccccc2)NC(=O)[C@@H]2CCCCNC(=O)c3cc(cc(c3)C(=O)N[C@H](Cc3ccc4ccccc4c3)C(=O)N[C@@H](CO)C(=O)N[C@@H](CC(N)=O)C(=O)N[C@H](Cc3ccc4ccccc4c3)C(=O)N[C@@H](c3ccccc3)C(=O)N2)C(=O)NC[C@@H](C(=O)N[C@@H](CCN)CC(=O)N[C@H](CCCNC(=N)N)C(=O)N[C@@H](Cc2ccccc2)C(=O)N[C@H](C)C(N)=O)NC(=O)[C@H](CCCNC(=N)N)NC(=O)[C@@H](CCCNC(=N)N)NC1=O | 3.2 | 510 | 
C[C@@H]1NC(=O)[C@@H](Cc2ccccc2)NC(=O)[C@@H]2CCCCNC(=O)c3cc(cc(c3)C(=O)N[C@H](Cc3ccc4ccccc4c3)C(=O)N[C@@H](CO)C(=O)N[C@@H](CCC(N)=O)C(=O)N[C@H](Cc3ccc4ccccc4c3)C(=O)N[C@@H](c3ccccc3)C(=O)N2)C(=O)NC[C@@H](C(=O)N2CCC[C@@H]2C(=O)N[C@H](CCCNC(=N)N)C(=O)N[C@H](Cc2ccccc2)C(=O)N[C@H](Cc2ccc(O)cc2)C(N)=O)NC(=O)[C@H](CCCNC(=N)N)NC(=O)[C@@H](CCCNC(=N)N)NC1=O |  |  | IC50 (GTPase KRas): Not Active
